Laboratory results reported in ChEMBL document CHEMBL1155040, “Potency and selectivity of trifluoroacetylimino and pyrazinoylimino nicotinic insecticides and their fit at a unique binding site niche” (J Med Chem, 2008).
≈ marks a conversion by molar mass, not a printed value.

What was measured:
Musca domestica [1] = test: Insecticidal activity against houseflies; assay type: functional
How it was run: (§1)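 Adult female houseflies were dosed by intrathoracic injection or topical application, either without or with topical pretreatment with the P450 inhibitor synergist O-propyl O-(2-propynyl)phenylphosphonate (100 µg/g) before the test chemical. Where no LD50 was obtained, percent mortality at the indicated dose is given.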

Musca domestica [2] = test: Insecticidal activity against intrathoracically dosed houseflies at >10 um/g; assay type: functional; how it was run: as §1
[3] = (§2) Displacement of [3H]IMI from nAChR in Drosophila brain
How it was run: (§3)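 IC50 (nM, ± SD) for displacing [³H]IMI binding to native nAChR from Drosophila brain.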

Drosophila = test: as §2; settings: concentration not given here; how it was run: as §3
Mus musculus [4] = test: Toxicity in Swiss Webster mouse at >24 mg/kg, ip; assay type: organism-based; settings: in vivo
How it was run: (§4)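 Male albino Swiss-Webster mice (25-30 g) were dosed intraperitoneally. Results are LD50 in mg/kg, or percent lethality at the indicated dose, which was the maximum allowed by solubility in the vehicle.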

[5] = Displacement of [3H]IMI from peach-potato aphid alpha2/rat beta2 nAChR hybrid recombinant receptor
[6] = target: Neuronal acetylcholine receptor subunit alpha-4 (Gallus gallus, UniProt P09482+P09484); test: Displacement of [3H]nicotine from chick alpha4beta2 nAChR
Neuronal acetylcholine receptor subunit alpha-4, sequence (P09482 whole entry, one chain of several): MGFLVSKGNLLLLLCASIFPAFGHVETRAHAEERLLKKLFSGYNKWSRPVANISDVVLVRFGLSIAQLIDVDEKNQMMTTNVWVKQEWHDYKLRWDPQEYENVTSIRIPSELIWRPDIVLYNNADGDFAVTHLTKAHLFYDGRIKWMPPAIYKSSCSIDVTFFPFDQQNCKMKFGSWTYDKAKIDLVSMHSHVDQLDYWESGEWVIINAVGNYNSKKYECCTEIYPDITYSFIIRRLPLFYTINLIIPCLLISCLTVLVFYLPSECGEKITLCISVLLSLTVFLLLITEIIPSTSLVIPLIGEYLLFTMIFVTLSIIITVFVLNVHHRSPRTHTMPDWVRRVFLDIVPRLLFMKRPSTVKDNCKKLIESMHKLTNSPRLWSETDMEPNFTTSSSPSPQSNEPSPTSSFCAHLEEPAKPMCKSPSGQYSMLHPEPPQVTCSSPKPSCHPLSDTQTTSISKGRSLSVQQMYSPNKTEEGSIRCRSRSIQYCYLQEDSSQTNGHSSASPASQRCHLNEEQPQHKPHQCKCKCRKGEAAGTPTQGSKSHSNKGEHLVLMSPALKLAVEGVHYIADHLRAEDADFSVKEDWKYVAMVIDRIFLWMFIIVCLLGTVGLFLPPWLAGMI
How it was run: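 Radioligand displacement used [³H]nicotine with chick α4β2 nAChR. Values are IC50 ± SD in nM.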

[7] = Toxicity in ip dosed Swiss Webster mouse; assay type: organism-based; settings: in vivo; how it was run: as §4
Culex quinquefasciatus [8] = test: Mosquito Larvicidal activity against premethrin-susceptible fourth instar Culex quinquefasciatus CQ1 after 24 hrs; assay type: functional; settings: CQ1, 24 h
How it was run: (§5)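 Larvicidal test on fourth-instar Culex quinquefasciatus, using the susceptible CQ1 colony and the permethrin-resistant Marin colony, with 24 h exposure.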

Culex quinquefasciatus [9] = test: Mosquito Larvicidal activity against premethrin-resistant fourth instar Culex quinquefasciatus Marin after 24 hrs; assay type: functional; how it was run: as §5
[10] = Lipophilicity, log P of the compound; assay type: physicochemical; settings: octanol/water
Mus musculus [11] = test: Toxicity in Swiss Webster mouse at >36 mg/kg, ip; assay type: organism-based; settings: in vivo; how it was run: as §4

CNC(=O)Oc1ccccc1OC(C)C [PROPOXUR]
LD50 (Musca domestica [1]): 23 mg/kg

ClC1=C(Cl)[C@]2(Cl)[C@@H]3[C@@H]4C[C@@H]([C@H]5O[C@@H]45)[C@@H]3[C@@]1(Cl)C2(Cl)Cl [DIELDRIN]
LD50 (Musca domestica [1]): 0.75 mg/kg

O=C(/N=c1\sccn1Cc1ccc(Cl)nc1)c1ccc(Cl)cc1
Activity (Musca domestica [2]): 0% | IC50 [3]: > 30000 nM | inhibition (Drosophila): 10% | LD50 (Musca domestica [1]): > 10 mg/kg

O=C(/N=c1\sccn1Cc1ccc(Cl)nc1)c1cnccn1
Activity (Musca domestica [2]): 0% | Activity (Mus musculus [4]): 0% | IC50 [5]: 720 nM | IC50 [6]: 900 nM | IC50 [3]: 1.5 nM | LD50 (Musca domestica [1]): > 10 mg/kg | LD50 [7]: > 24 mg/kg

O=C(/N=c1\sccn1Cc1ccc(Cl)nc1)c1ccccc1
Activity (Musca domestica [2]): 0% | IC50 [3]: 121 nM | LD50 (Musca domestica [1]): > 10 mg/kg

O=C(/N=c1\sccn1Cc1ccc(Cl)nc1)c1ccncc1
Activity (Musca domestica [2]): 0% | IC50 [3]: 10 nM | LD50 (Musca domestica [1]): > 10 mg/kg

CC1(C)C(C=C(Cl)Cl)C1C(=O)OCc1cccc(Oc2ccccc2)c1 (stereo unspecified) [PERMETHRIN]
LC50 (Culex quinquefasciatus [8]): 0.005 µg/mL (≈ 0.0128 µM) | LC50 (Culex quinquefasciatus [9]): 0.16 µg/mL (≈ 0.409 µM)

O=C(/N=c1\sccn1Cc1ccc(Cl)nc1)c1cccnc1
Activity (Musca domestica [2]): 0% | IC50 [3]: 4.8 nM | LD50 (Musca domestica [1]): > 10 mg/kg

O=C(/N=c1\[nH]ccn1Cc1ccc(Cl)nc1)C(F)(F)F
IC50 [3]: 7.7 nM | LD50 (Musca domestica [1]): > 10 mg/kg

O=C(/N=c1\sccn1Cc1ccc(Cl)nc1)c1ccc(Cl)nc1
Activity (Musca domestica [2]): 0% | IC50 [3]: 41 nM | LD50 (Musca domestica [1]): > 10 mg/kg

N#C/N=C1\SCCN1Cc1ccc(Cl)nc1 [THIACLOPRID]
Activity (Musca domestica [2]): 19% | IC50 [5]: 11 nM | IC50 [6]: 860 nM | IC50 [3]: 2.7 nM | LD50 (Musca domestica [1]): > 10 mg/kg | LD50 [7]: 28 mg/kg | logP [10]: 1.26

O=[N+]([O-])/N=C1\NCCN1Cc1ccc(Cl)nc1 [IMIDACLOPRID]
Activity (Musca domestica [2]): 0% | IC50 [5]: 3.6 nM | IC50 [6]: 2600 nM | IC50 [3]: 4.3 nM | LD50 (Musca domestica [1]): > 10 mg/kg | LD50 [7]: 45 mg/kg

CCOP(=S)(OCC)Oc1nc(Cl)c(Cl)cc1Cl [CHLORPYRIFOS]
LD50 (Musca domestica [1]): 2.1 mg/kg

O=C(/N=c1\sccn1Cc1ccc(Cl)nc1)c1ccccn1
Activity (Musca domestica [2]): 0% | IC50 [3]: 13 nM | LD50 (Musca domestica [1]): > 10 mg/kg

CCOP(=S)(OCC)Oc1ccc([N+](=O)[O-])cc1 [PARATHION]
LD50 (Musca domestica [1]): 1.3 mg/kg

O=C(/N=c1\sccn1Cc1ccc(Cl)nc1)C(F)(F)F
IC50 [5]: 280 nM | LC50 (Culex quinquefasciatus [8]): 0.012 µg/mL (≈ 0.0373 µM) | Activity (Mus musculus [11]): 0% | IC50 [6]: 500 nM | IC50 [3]: 3.1 nM | LD50 (Musca domestica [1]): 0.75 mg/kg | LD50 [7]: > 36 mg/kg | LC50 (Culex quinquefasciatus [9]): 0.024 µg/mL (≈ 0.0746 µM)

Clc1ccc(C(c2ccc(Cl)cc2)C(Cl)(Cl)Cl)cc1 [CHLOROPHENOTHANE]
LD50 (Musca domestica [1]): 14 mg/kg
